In ChEMBL document CHEMBL1143713, “Antimitotic activities of 2-phenylindole-3-carbaldehydes in human breast cancer cells” (Bioorg Med Chem, 2007):
Active and inactive are the calls of the source. No cut-off for these calls is given here.

Legend:
MCF7 = experiment: Antiproliferative activity against human MCF7 cells after 5 days; assay type: functional, cell-based; conditions: MCF7, 120 h
MDA-MB-231 [1] = experiment: Antiproliferative activity against human MDA-MB-231 cells after 4 days; assay type: functional, cell-based; conditions: MDA-MB-231, 96 h
[2] = Inhibition of temperature-induced tubulin polymerization of calf brain; design: species or system Bos taurus
Procedure, shortened: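 Tubulin from fresh calf brain cortex, purified by temperature-dependent polymerization/depolymerization cycles and checked by PAGE, in PEMG buffer. Supernatant mixed with compound in DMSO at varying concentrations, preincubated 15 min at 37 °C, chilled, then 25 mM GTP solution added. Temperature switched from 2 to 37 °C in cuvettes; turbidity at 350 nm over 20 min. Mean of two controls = 100%; IC50 from three independent experiments.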

MDA-MB-231 [3] = experiment: Cell cycle arrest in MDA-MB-231 cells by accumulation at G2/M phase after 24 hrs by flow cytometry; assay type: functional, cell-based; conditions: Homo sapiens
Procedure, shortened: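 MDA-MB 231 cells at 70–80% confluence exposed 24 h to compounds diluted from DMF stocks (0.1% DMF final), various concentrations, vincristine reference. Cells trypsinized, fixed in 70% ethanol, DNA-extracted, stained with propidium iodide ≥30 min at room temperature. 8000–15,000 events per sample by flow cytometry; sub-G1, G0/G1, S, G2/M fractions. Representative of two experiments.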

U-87MG ATCC [4] = experiment: Effect on cell morphology in human U87 cells assessed as disruption of microtubule network and loss of function at 10 nM after 3 hrs; assay type: functional, cell-based
Procedure, shortened: (§1)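 U-87 MG glioma cells at 75% confluence treated 3 h at 37 °C; vehicle ethanol. Fixed in 4% paraformaldehyde, permeabilized with 1% Triton X-100. Chromatin stained with SYTOX Green; microtubules with mouse anti-α-tubulin and Cy5 goat anti-mouse antibody (1:200). Imaged by confocal laser scanning microscopy.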

U-87MG ATCC [5] = experiment: Effect on cell morphology in human U87 cells assessed as condensation of microtubule around the nucleus and loss of function at 50 nM after 3 hrs; assay type: functional, cell-based; procedure, shortened: as §1
Tubulin (Homo sapiens) = Tubulin (Homo sapiens) (UniProt P68371+Q9H4B7+P0DPH7+P68366+Q13509+Q71U36+P04350+Q3ZCM7+P07437+P68363+Q9BQE3+Q6PEY2+Q13885+Q9BVA1+Q9BUF5); experiment: Inhibition of tubulin polymerization at 5 uM by microplate assay; assay type: protein-complex assay
Procedure, shortened: (§2)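 Commercial microplate tubulin kit in G-PEM buffer with 5% glycerol. Compounds from DMSO stocks, diluted 1:10 in G-PEM, added to wells prewarmed to 37 °C. Cold tubulin added; absorbance at 355 nm read every minute over about 28–30 min at 37 °C after shift from 2 °C. Solvent controls; colchicine and docetaxel as references.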

Tubulin = experiment: Inhibition of tubulin polymerization by microplate assay; assay type: protein-complex assay, Homo sapiens; procedure, shortened: as §2

| IC50 (MCF7) [nM] | IC50 (MDA-MB-231 [1]) [nM] | SMILES | further results |
| --- | --- | --- | --- |
| 1650 | 800 | COc1ccc2c(C=O)c(-c3ccc(OC)c(O)c3)[nH]c2c1 |  |
| 390 | 1030 | COc1cccc(-c2[nH]c3cc(OC)ccc3c2C=O)c1 |  |
| 160 | 35 | COc1ccc(-c2[nH]c3cc(OC)ccc3c2C=O)cc1 | IC50 [2]: 1500 nM |
| 140 | 32 | CCCCc1ccc2[nH]c(-c3ccc(C(F)(F)F)cc3)c(/C=N\C)c2c1 |  |
| 240 | 540 | COc1ccc(-c2[nH]c3ccc(F)cc3c2C=O)cc1 |  |
| 200 | 350 | CCCCc1ccc2[nH]c(-c3ccc(F)cc3)c(C=O)c2c1 |  |
| 212 | 40 | CCCCc1ccc2[nH]c(-c3ccc(OC)cc3)c(/C=N\O)c2c1 | Activity (MDA-MB-231 [3]): Active |
|  |  | CC[C@]1(O)C[C@H]2CN(CCc3c([nH]c4ccccc34)[C@@](C(=O)OC)(c3cc4c(cc3OC)N(C=O)[C@H]3[C@@](O)(C(=O)OC)[C@H](OC(C)=O)[C@]5(CC)C=CCN6CC[C@]43[C@@H]65)C2)C1 | Activity (MDA-MB-231 [3]): Active; Activity (U-87MG ATCC [4]): Active |
| 22 | 6.7 | CCCCc1ccc2[nH]c(-c3ccc(OC)cc3)c(C=O)c2c1 | Activity (U-87MG ATCC [5]): Active; Activity (MDA-MB-231 [3]): Active; inhibition (Tubulin (Homo sapiens)): 23% |
|  | 59 | COc1ccc(-c2[nH]c3cc(F)ccc3c2C=O)cc1 | IC50 [2]: 1800 nM |
| 100 | 31 | COc1ccc2c(C=O)c(-c3ccc(C)cc3)[nH]c2c1 |  |
|  |  | COc1ccc(-c2[nH]c3ccc(OC)cc3c2C=O)cc1 | IC50 [2]: 4000 nM |
| 6 | 7.4 | CCCCCCc1ccc2[nH]c(-c3ccc(OC)cc3)c(C=O)c2c1 | Activity (MDA-MB-231 [3]): Active |
| 580 | 280 | COc1ccc(-c2[nH]c3ccc(C(C)(C)C)cc3c2C=O)cc1 |  |
| 140 | 86 | COc1ccc(-c2[nH]c3ccc(C)cc3c2C=O)cc1 | Activity (MDA-MB-231 [3]): Active |
| 27 | 6 | CCCCc1ccc2[nH]c(-c3ccc(OC)cc3)c(/C=N\C)c2c1 | Activity (MDA-MB-231 [3]): Active; IC50 (Tubulin): 1200 nM |
| 1660 | 497 | CCCCc1ccc2[nH]c(-c3ccc(C(F)(F)F)cc3)c(/C=N\O)c2c1 |  |

| IC50 (MCF7) [nM] | IC50 (MDA-MB-231 [1]) [nM] | SMILES | further results |
| --- | --- | --- | --- |
| 65 | 27 | COc1ccc(-c2[nH]c3cc(Cl)ccc3c2C=O)cc1 |  |
| 58 | 27 | CCCCc1ccc2[nH]c(-c3ccc(CC)cc3)c(C=O)c2c1 | Activity (MDA-MB-231 [3]): Active |
| 54 | 34 | CCCCc1ccc2[nH]c(-c3ccc(C)cc3)c(C=O)c2c1 | Activity (MDA-MB-231 [3]): Active |
| 165 | 48 | Cc1ccc(-c2[nH]c3ccc(C)cc3c2C=O)cc1 |  |
| 200 | 300 | CCCCc1ccc(-c2[nH]c3ccc(CC)cc3c2C=O)cc1 |  |
| 97 | 29 | COc1ccc(-c2[nH]c3ccc(C(C)C)cc3c2C=O)cc1 |  |
| 20 | 270 | COc1ccc2c(C=O)c(-c3ccc(OC)c(OC)c3)[nH]c2c1 |  |
| 20 | 5.5 | CCCCCc1ccc2[nH]c(-c3ccc(OC)cc3)c(C=O)c2c1 |  |
| 66 | 33 | CCCCc1ccc2[nH]c(-c3ccc(C(F)(F)F)cc3)c(C=O)c2c1 | Activity (MDA-MB-231 [3]): Active; Activity (Tubulin (Homo sapiens)): inactive |
| 220 | 34 | C/N=C\c1c(-c2ccc(OC)cc2)[nH]c2cc(OC)ccc12 | IC50 [2]: 1800 nM |
| 21 | 6 | CCCCCc1ccc2[nH]c(-c3ccc(OC)cc3)c(/C=N\C)c2c1 |  |
| 22 | 43 | CCCCCCc1ccc2[nH]c(-c3ccc(C(F)(F)F)cc3)c(C=O)c2c1 |  |
| 54 | 20 | CCCc1ccc2[nH]c(-c3ccc(OC)cc3)c(C=O)c2c1 |  |
| 67 | 42 | CCCCCc1ccc2[nH]c(-c3ccc(C(F)(F)F)cc3)c(C=O)c2c1 |  |
| 180 | 72 | COc1ccc(-c2[nH]c3ccc(CC(C)C)cc3c2C=O)cc1 |  |
| 37 | 7.8 | Cc1ccc(-c2[nH]c3cc(Cl)ccc3c2C=O)cc1 |  |
| 62 | 26 | COc1ccc(-c2[nH]c3cc(Cl)c(C)cc3c2C=O)cc1 |  |
